Only a selection was taken, and hits are over-represented in it overall.
eIF2B yeast act: GCN4-lacZ reporter reduction in eIF2B-epsilon mutant yeast, primary screen, S. cerevisiae, eIF2B-epsilon R284H, Beta-Glo luminescence | AID 688, 2007 | hit rate 0.91% among 27,000 | inhibition, % at 25 µM (by protocol);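 active means mutant luminescence inhibited past about 50% while wild type luminescence and mutant growth stay under set limits, limit read from the data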
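Material – yeast eIF2B-epsilon R284H mutant carrying GCN4–beta-galactosidase fusion · Medium – YPD yeast growth medium · Compound – one concentration, 25 µM, 0.25% DMSO · Times – 16 h at 30 °C exposure · Signal – Beta-Glo luminescence plus absorbance at 595 nm · Read-out – % inhibition of reporter signal and growth versus controls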
Large screens that a line does not name were inactive.

CCOC(=O)CSc1nc2c(c(=O)[nH]c(=O)n2C)n1C/C=C(/C)Cl	none
COc1ccc(C2C=C(c3ccc(Cl)cc3)Nc3nc(NC(C)=O)nn32)cc1 (stereo not given)	none
Cc1ccc(S(=O)(=O)Nc2nc3ccc(S(=O)(=O)N4CCCC4)cc3s2)cc1	none
Cc1ccc(Cn2nnnc2CN2CCC(O)(c3ccc(F)cc3)CC2)cc1	eIF2B yeast act 69
COc1ccc(C)cc1S(=O)(=O)N(CC(N)=O)Cc1ccccc1	none
Cc1cc(C)n(-c2ccc(C(=O)Nc3ccc(N4CCOCC4)cc3)cc2)n1	none
CC1CCN(C(=O)CCc2ccc(S(=O)(=O)NC(C)C)cc2)CC1	none
COc1ccc(C2(O)CCN(Cc3nnnn3Cc3ccc(C)cc3)CC2)cc1	none
Cc1ccc2c(c1)N(CC(=O)N1CCCCCC1)C(=O)CO2	none
O=C(CCCOc1ccccc1)Nc1cccnc1	none
CCOC(=O)N1CCN(C(=O)c2ccc(NC(=O)CC)cc2)CC1	none
FC(F)(F)C(Oc1nc(Nc2ccc(Cl)cc2)nc(N2CCOCC2)n1)C(F)(F)F	none
O=C(O)CNc1nc(-c2ccccc2)nc2ccccc12	none
Cc1cc(N2CCN(C(=O)c3ccco3)CC2)n2nc(-c3cccc(F)c3)cc2n1	none
Cc1ccc2c(c1)N(CC(=O)NCc1cccnc1)C(=O)CO2	eIF2B yeast act 58.7
Oc1ccccc1C(=S)N1CCCCCC1	none
Cc1c(C(=O)/C=C/c2cccs2)oc2ccc(F)cc12	none
COc1cc(C(=S)N2CCCC2)cc(OC)c1O	eIF2B yeast act 57
Cc1cc(C)n(CCn2nc(C)cc2C)n1	none
CCCCCOC(=O)c1cc(=O)[nH]c2ccccc12	none
COc1ccc(N2CCN(c3ncnc4c3nnn4Cc3ccccc3Cl)CC2)cc1	none
Cc1cccc(CN2CCCC(C(=O)N3CCc4ccccc4C3)C2)c1 (stereo not given)	none
O=C(Nc1cccnc1)c1ccccc1Oc1ccccc1	eIF2B yeast act 63.7
CCC(Cc1ccccc1)NC(=O)CCn1cccc1 (stereo not given)	none
COc1cc2ccccc2cc1C(=O)Nc1cccnc1	none
COc1ccc(S(=O)(=O)CCC(=O)N2CC(=O)N(CCc3ccccc3)C(=O)C2)cc1	none
CCCCCOC(=O)Cn1c(SCC(=O)Nc2ccccc2)nc2c1c(=O)[nH]c(=O)n2C	eIF2B yeast act 59.5
CCOC(=O)c1[nH]c2ccc(OC)cc2c1NC(=O)CCN1CCCC(C)C1 (stereo not given)	none
COC(=O)c1cccc(NC(=O)c2ccc(S(=O)(=O)N3CCN(C)CC3)cc2)c1	eIF2B yeast act 59
Cn1c(=O)oc2cc(S(=O)(=O)Nc3cccc4c3CCCC4)ccc21	none
CCOc1cc(S(=O)(=O)N2CCCCCC2)ccc1F	none
Cc1ccccc1C(=O)Nc1ccccc1	none
Cc1cc(S(=O)(=O)Nc2ccc(F)cc2)c(C)s1	none
Cc1ccnc2nc(C(=O)Nc3ccc(N4CCOCC4)cc3)nn12	eIF2B yeast act 52.6
Cc1ccc(S(=O)(=O)c2c(COC(=O)c3ccccc3Cl)c(-c3ccccc3)nn2C)cc1	none
O=C(NC1CCCC1)C(c1ccc(O)cc1)N(CC1CCCO1)C(=O)C1COc2ccccc2O1 (stereo not given)	none
CCOC(=O)c1c(N)nn(C(C)=O)c1-c1ccccc1	eIF2B yeast act 54
Cc1cccc(N(CC(=O)NCCC2=CCCCC2)S(C)(=O)=O)c1C	none
COc1ccc(CCn2nnc(-c3ccc(NC(C)=O)c(Cl)c3)n2)cc1	none
CCCCCCS(=O)Cc1ccccc1 (stereo not given)	none
Cc1nc(NC(=O)CSc2nnnn2Cc2ccccc2)sc1C	none
Cc1ccc(OC(=O)c2cccc(C(=O)Oc3ccc(C)cn3)n2)nc1	none
COc1ccccc1NC(=O)CSc1nc(O)cc(=O)n1C	eIF2B yeast act 53.2
Cc1cc2n(c(=O)c1C#N)CCCN2c1cccc(Cl)c1	none
Cn1c(SC2C(=O)CC(C)(C)CC2=O)nnc1-c1ccco1	eIF2B yeast act 60.3
CCCSc1nnc2n(-c3ccccc3OC)c(=O)c3c4c(sc3n12)CCC4	none
C=CCOC(=O)C1=C(C)NC(SC)=C(C#N)C1c1cccs1 (stereo not given)	none
CC(Oc1ccc(Cl)cc1Cl)c1nc(-c2ccc(NC(=O)c3ccccn3)cc2)no1 (stereo not given)	none
CC(NS(=O)(=O)c1ccc(CCC(=O)NCc2cccnc2)cc1)c1ccccc1 (stereo not given)	none
COc1ccc(C2=CC(c3sccc3C)n3nnnc3N2)cc1 (stereo not given)	eIF2B yeast act 56
Cn1c(SCC(=O)OC2CCCCC2)nnc1-c1ccco1	none
CCOC(=O)c1sc(=S)n(-c2ccccc2OC)c1N	none
CCOC(=O)C(C(=O)Nc1ccc(C)cc1)C1CCCCC1 (stereo not given)	none
CCC1(CC)NC(=O)N(CC(=O)Nc2sc3c(c2C(N)=O)CCC3)C1=O	none
Cc1cccc2cc(CN(CC3CCCO3)C(=O)c3ccco3)c(=O)[nH]c12 (stereo not given)	none
COc1ccc(-n2c(N)c(Br)c(=O)[nH]c2=O)cc1	none
O=c1cc(CSc2ccc(S(=O)(=O)N3CCCCC3)cn2)nc2sccn12	none
CCOCCc1nnc(NC(=O)C(CC)c2ccccc2)s1 (stereo not given)	none
COC(=O)CSc1nnc2n(-c3ccc(OC)cc3)c(=O)c3c4c(sc3n12)CCCCC4	eIF2B yeast act 73.8
O=C(Nc1ccc(N2CCOCC2)cc1)c1ccncc1	none
OCc1nn2c(c1Br)NC(c1ccccc1)CC2C(F)(F)F (stereo not given)	none
CCCN(CCC)S(=O)(=O)c1ccc(NC(=O)COc2ccccc2)cc1	none
O=c1cc(CSc2nc3ccccc3[nH]2)c2ccccc2[nH]1	none
CCC(=O)OCCn1c(Br)nc2c1c(=O)[nH]c(=O)n2C	none
O=S(=O)(NC1CCCCC1)c1ccc(Cl)s1	none
O=C(CCSc1nnc(-c2ccco2)o1)Nc1ccc(Cl)cc1	eIF2B yeast act 57.5
Cc1ccc(S(=O)(=O)CCc2nc3ccccc3s2)cc1C	none
COc1cccc(-c2nc(N3CCCCC3C)c3ccccc3n2)c1O (stereo not given)	eIF2B yeast act 56.5
Cc1ccc(NC(=O)CCn2cccc2)cc1Cl	none
CCOC(=O)c1nn(-c2ccccc2)c(C#N)c1NC(=O)c1nn(CC)cc1Br	none
CCOC(=O)N1CCN(C(=O)c2ccc(N3CCCC3=O)cc2)CC1	eIF2B yeast act 56
COC(=O)[C@H](CC(C)C)NC(=O)NC1CCCCC1C (stereo not given in full)	none
COc1ccccc1-n1c(SCC(=O)Nc2ccc(C)cc2)nc(O)cc1=O	none
O=S1(=O)N=C(N2CCN(Cc3ccccc3)CC2)c2ccccc21	none
CC1(C)CC(=O)C(Sc2nnc(-c3ccc(NS(C)(=O)=O)cc3)n2Cc2ccco2)C(=O)C1	none
Cc1nc(N2CCN(C(=O)c3ccco3)CC2)c2c3c(sc2n1)CCCC3	eIF2B yeast act 52.6
CC1(C)NC(=O)N(CCOCCOc2c(Cl)cc(Cl)cc2Cl)C1=O	none
CC(=O)C1=C(C)Nc2ncnn2C1c1ccccc1OCc1ccccc1 (stereo not given)	none
O=c1cc(NC2CCCCC2)c2ccccc2o1	none
Cc1cc2ncc(C(=O)Nc3ccccc3)c(C)n2n1	eIF2B yeast act 51.9
CN(Cc1ccccc1)S(=O)(=O)c1cccc2cccnc12	none
